Measurements published in ChEMBL document CHEMBL1122175, “Pentasubstituted quercetin analogues as selective inhibitors of particulate 3':5'-cyclic-AMP phosphodiesterase from rat brain” (J Med Chem, 1982).

Legend:
[1] = target: T1, cGMP-dependent 3',5'-cyclic phosphodiesterase (Rattus norvegicus, UniProt Q01062); assay: Inhibition of rat brain particulate cGMP phosphodiesterase
T1 sequence (Q01062 whole entry): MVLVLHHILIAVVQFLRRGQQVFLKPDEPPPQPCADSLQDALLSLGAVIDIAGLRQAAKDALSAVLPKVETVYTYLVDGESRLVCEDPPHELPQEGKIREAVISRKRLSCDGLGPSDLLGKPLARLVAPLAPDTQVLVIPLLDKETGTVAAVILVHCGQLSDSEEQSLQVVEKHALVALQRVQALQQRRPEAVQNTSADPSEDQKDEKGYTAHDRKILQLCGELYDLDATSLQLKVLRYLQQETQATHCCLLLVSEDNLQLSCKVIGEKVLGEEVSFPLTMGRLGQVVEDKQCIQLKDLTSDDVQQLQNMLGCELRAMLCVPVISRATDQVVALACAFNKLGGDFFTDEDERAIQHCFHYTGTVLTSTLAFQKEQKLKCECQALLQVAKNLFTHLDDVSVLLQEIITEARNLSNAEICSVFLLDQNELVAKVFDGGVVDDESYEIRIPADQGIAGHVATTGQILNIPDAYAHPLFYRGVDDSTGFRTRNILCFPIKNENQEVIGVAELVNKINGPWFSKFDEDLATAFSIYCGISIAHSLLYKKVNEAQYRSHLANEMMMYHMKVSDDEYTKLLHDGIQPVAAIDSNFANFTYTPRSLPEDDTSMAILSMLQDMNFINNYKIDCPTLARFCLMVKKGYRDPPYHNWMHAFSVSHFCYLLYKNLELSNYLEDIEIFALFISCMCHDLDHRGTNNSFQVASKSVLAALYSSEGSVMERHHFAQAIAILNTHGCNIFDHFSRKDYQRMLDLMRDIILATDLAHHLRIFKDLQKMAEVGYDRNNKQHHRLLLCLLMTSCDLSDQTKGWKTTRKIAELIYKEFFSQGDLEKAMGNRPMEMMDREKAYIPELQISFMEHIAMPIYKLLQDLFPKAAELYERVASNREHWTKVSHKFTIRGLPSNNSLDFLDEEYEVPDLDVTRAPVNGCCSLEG
In short: (§1)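 The particulate enzyme was the washed high-speed pellet, rehomogenized in sucrose buffer, then resuspended and dialyzed overnight in 20 mM Tris-HCl pH 7.5, 1 mM MgCl2, 0.1 mM DTT, and stored at -20 °C. Hydrolysis of 0.25 µM cAMP or cGMP was assayed at 30 °C in triplicate.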

[2] = Inhibition of rat brain particulate cAMP phosphodiesterase (Inactive); in short: as §1
[3] = target: T1, cGMP-dependent 3',5'-cyclic phosphodiesterase; assay: Inhibition of rat brain particulate cGMP phosphodiesterase (Inactive); in short: as §1
[4] = Inhibition of rat brain cytosolic cAMP phosphodiesterase (Inactive)
In short: (§2)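 Rat brains without cerebellum were homogenized in 0.32 M sucrose, 5 mM Tris-HCl pH 7.5, 1 mM MgCl2, 0.1 mM DTT. After a 1000g spin and a high-speed spin, the supernatant was dialyzed overnight against 20 mM Tris-HCl pH 7.5, 1 mM MgCl2, 0.1 mM DTT. Assay used 0.25 µM cAMP or cGMP in triplicate at 30 °C.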

[5] = Inhibition of rat brain cytosolic cAMP phosphodiesterase; conditions: read-out: I 50; in short: as §2
Phosphodiesterase 1 = Phosphodiesterase 1 (Rattus norvegicus, UniProt Q63421+Q9EPR9+Q01066); assay: Inhibition of rat brain cytosolic cGMP phosphodiesterase; in short: as §2
[6] = Inhibition of rat brain particulate cAMP phosphodiesterase; conditions: read-out: I50; in short: as §1
Rattus norvegicus [7] = species: Rattus norvegicus; assay: Relative inhibition of cAMP and cGMP hydrolysis by cytosolic phosphodiesterase
Rattus norvegicus [8] = species: Rattus norvegicus; assay: Relative inhibition of cAMP and cGMP hydrolysis by particulate phosphodiesterase
[9] = Inhibition of rat brain particulate cAMP phosphodiesterase; conditions: read-out: I 50
[10] = Inhibition of rat brain particulate cAMP phosphodiesterase (inactive); in short: as §1
[11] = Inhibition of rat brain cytosolic cAMP phosphodiesterase (inactive); in short: as §2
[12] = target: T1, cGMP-dependent 3',5'-cyclic phosphodiesterase; assay: Inhibition of rat brain particulate cGMP phosphodiesterase (inactive); in short: as §1

Row | SMILES | I 50 [3] | I 50 [4] | IC50 [5] [µM] | I 50 (Phosphodiesterase 1) [µM] | Ratio (Rattus norvegicus [7]) | Ratio (Rattus norvegicus [8]) | IC50 ([1]; read-out: I 50) [µM] | IC50 [9] [µM] | also measured
1 | CCCOc1ccccc1-c1nc2nn[nH]c2c(=O)[nH]1 [ZAPRINAST] |  |  |  |  |  |  |  |  | IC50 ([1]; read-out: I50): 63.1 µM
2 | CCCC(=O)Oc1cc(OC(=O)CCC)c2c(=O)c(OC(=O)CCC)c(-c3ccc(OC(=O)CCC)c(OC(=O)CCC)c3)oc2c1 | Not Active | Not Active |  |  |  |  |  |  | I 50 [2]: Not Active
3 | CCOc1cc(OCC)c2c(=O)c(OCCN(CC)CC)c(-c3ccc(OCC)c(OCC)c3)oc2c1 |  |  | 37 | 47 | 0.79 | 0.16 |  |  | IC50 ([1]; read-out: I50): 126 µM; IC50 [6]: 20 µM
4 | CCOc1cc(OCC(=O)O)c2c(=O)c(OCC)c(-c3ccc(OCC)c(OCC)c3)oc2c1 |  |  | 20 | 63 | 0.32 | 0.32 | 48 | 16 | 
5 | COc1cc(OC)c2c(=O)c(OC)c(-c3ccc(OC)c(OC)c3)oc2c1 |  |  | 6.3 | > 1000 | < 0.008 | 0.1 | 96 | 10.2 | 
6 | CCOC(=O)COc1c(-c2ccc(OCC)c(OCC)c2)oc2cc(OCC)cc(OCC)c2c1=O | Not Active | Not Active |  |  |  |  |  |  | I 50 [2]: Not Active
7 | CCCCOc1cc(CC2CNC(=O)N2)ccc1OC (stereo not drawn) [RO-201724] |  |  | 1660 | > 1000 | 0.16 | 0.007 | 10000 | 74.1 | 
8 | O=c1c(OCCO)c(-c2ccc(OCCO)c(OCCO)c2)oc2cc(OCCO)cc(OCCO)c12 |  |  | 470 | 2800 | 0.17 | 0.05 | 1300 | 69 | 
9 | CC(=O)Oc1cc(OC(C)=O)c2c(=O)c(OC(C)=O)c(-c3ccc(OC(C)=O)c(OC(C)=O)c3)oc2c1 |  |  | 355 |  |  | 0.46 | 275 | 126 | 
10 | CCOC(=O)COc1cc(OCC(=O)OCC)c2c(=O)c(OCC(=O)OCC)c(-c3ccc(OCC(=O)OCC)c(OCC(=O)OCC)c3)oc2c1 | Not Active | Not Active |  |  |  |  |  |  | I 50 [2]: Not Active
11 | CCOc1cc(O)c2c(=O)c(OCC)c(-c3ccc(OCC)c(OCC)c3)oc2c1 | Not Active | Not Active |  |  |  |  |  |  | I 50 [2]: Not Active
12 | CCOc1cc(OCC)c2c(=O)c(OCC)c(-c3ccc(OCC)c(OCC)c3)oc2c1 |  |  | 70 | > 10000 | < 0.007 | 0.02 | 350 | 7.7 | 
13 | CCOc1cc(OCCN(CC)CC)c2c(=O)c(OCC)c(-c3ccc(OCC)c(OCC)c3)oc2c1 |  |  | 35 | 58 | 0.6 | 0.11 |  |  | IC50 ([1]; read-out: I50): 80 µM; IC50 [6]: 10 µM
14 | CCOc1cc(OCCBr)c2c(=O)c(OCC)c(-c3ccc(OCC)c(OCC)c3)oc2c1 |  |  | 40 | > 1000 | < 0.04 | 0.18 | 96 | 17 | 
15 | O=c1c(OCCBr)c(-c2ccc(OCCBr)c(OCCBr)c2)oc2cc(OCCBr)cc(OCCBr)c12 |  |  | 500 | 10000 | 0.05 | 0.73 | 24.5 | 18 | 
16 | CCOc1cc(OCC)c2c(=O)c(O)c(-c3ccc(OCC)c(OCC)c3)oc2c1 | Not Active | Not Active |  |  |  |  |  |  | I 50 [2]: Not Active
17 | CCC(=O)Oc1cc(OC(=O)CC)c2c(=O)c(OC(=O)CC)c(-c3ccc(OC(=O)CC)c(OC(=O)CC)c3)oc2c1 | Not Active | Not Active |  |  |  |  |  |  | 
18 | O=c1c(O)c(-c2ccc(O)c(O)c2)oc2cc(O)cc(O)c12 [QUERCETIN] |  |  | 87 | 275 | 0.32 | 0.24 | 81.3 | 20 | 
19 | CCCOc1ccccc1-c1nc2[nH]nnc2c(=O)[nH]1 [ZAPRINAST] |  |  | 66.1 | 93.3 | 0.71 | 1.17 |  |  | IC50 [6]: 74.1 µM
20 | CCOC(=O)COc1cc(OCC)cc2oc(-c3ccc(OCC)c(OCC)c3)c(OCC)c(=O)c12 |  |  | 80 | > 1000 | < 0.08 | 0.01 | 700 | 8.3 | 
21 | CCOc1cc(OCC)c2c(=O)c(OCC(=O)O)c(-c3ccc(OCC)c(OCC)c3)oc2c1 |  |  | 10 | > 1000 | < 0.01 | 0.31 | 71 | 22 | 
22 | CCCOc1cc(OCCC)c2c(=O)c(OCCC)c(-c3ccc(OCCC)c(OCCC)c3)oc2c1 | Not Active | Not Active |  |  |  |  |  |  | I 50 [2]: Not Active
23 | O=C(O)COc1cc(OCC(=O)O)c2c(=O)c(OCC(=O)O)c(-c3ccc(OCC(=O)O)c(OCC(=O)O)c3)oc2c1 |  |  |  |  |  |  |  |  | I 50 [10]: Not Active; I 50 [11]: Not Active; I 50 [12]: Not Active
24 | CCOc1cc(OCC)c2c(=O)c(OCCO)c(-c3ccc(OCC)c(OCC)c3)oc2c1 | Not Active | Not Active |  |  |  |  |  |  | I 50 [2]: Not Active
